Data as given in ChEMBL document CHEMBL1139222, “Discovering potassium channel blockers from synthetic compound database by using structure-based virtual screening in conjunction with electrophysiological assay” (J Med Chem, 2007).
Activity calls are given as the source filed them. The rule behind the calls is not given here.

What was measured:
Hippocampus [1] = assay: Inhibition of fast transient potassium current in Sprague-Dawley rat hippocampal neurons at 100 uM by whole cell voltage clamp method; format: functional
Procedure, shortened: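 In the primary screen, 100 µM compound was dissolved in external solution and delivered by rapid solution changer to dissociated CA1 pyramidal neurons from 5- to 9-day-old Sprague-Dawley rats. Whole-cell voltage clamp was run at 21-23 °C, with series resistance compensated 75-85% and online leak subtraction. Fast transient K+ current (IA) was measured as peak amplitude.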

[2] = Blockade of voltage-gated potassium channel assessed by inhibition of delayed rectifier potassium current in Sprague-Dawley rat hippocampal neurons by whole cell voltage clamp method; format: tissue-based; conditions: Hippocampus
Procedure, shortened: (§1)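 CA1 pyramidal neurons were acutely dissociated from 5- to 9-day-old Sprague-Dawley rats (500 µm minislices, protease XXIII 3 mg/mL, 32 °C, 8 min). Whole-cell voltage clamp was run at 21-23 °C with KCl 140 mM pipettes and leak subtraction. Compound was applied externally by rapid solution changer across a concentration range. IA was read as peak amplitude and IK at 300 ms latency. IC50 came from concentration-response curve fitting.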

Rattus norvegicus = species on record: Rattus norvegicus; assay: Selectivity for inhibition of delayed rectifier potassium current over inhibition of fast transient potassium current at potassium channel in Sprague-Dawley rat hippocampal neurons; format: tissue-based; conditions: Hippocampus
[3] = Blockade of voltage-gated potassium channel assessed as inhibition of fast transient potassium current in Sprague-Dawley rat hippocampal neurons by whole cell voltage clamp method; format: tissue-based; conditions: Hippocampus; procedure, shortened: as §1
Hippocampus [4] = assay: Inhibition of delayed rectifier potassium current in Sprague-Dawley rat hippocampal neurons at 100 uM; format: functional, tissue-based
Procedure, shortened: (§2)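 IK was recorded by whole-cell voltage clamp (21-23 °C, 3-4 MΩ KCl-based pipettes) in dissociated CA1 pyramidal neurons from 5- to 9-day-old Sprague-Dawley rats. Compound was applied intracellularly at the stated concentration. IK amplitude was measured at 300 ms latency, normalized and followed over time after application. Values are mean ± SEM, n = 5.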

Hippocampus [5] = assay: Inhibition of delayed rectifier potassium current in Sprague-Dawley rat hippocampal neurons at 10 uM; format: functional, tissue-based; procedure, shortened: as §2
Hippocampus [6] = assay: Inhibition of delayed rectifier potassium current in Sprague-Dawley rat hippocampal neurons at 300 uM; format: functional, tissue-based; procedure, shortened: as §2
Hippocampus [7] = assay: Inhibition of delayed rectifier potassium current in Sprague-Dawley rat hippocampal neurons at 1 mM; format: functional, tissue-based
Procedure, shortened: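 CA1 pyramidal neurons acutely dissociated from 5- to 9-day-old Sprague-Dawley rats (protease XXIII 3 mg/mL, 32 °C, 8 min). Whole-cell voltage clamp at 21-23 °C, 3-4 MΩ electrodes with KCl pipet solution, 75-85% series-resistance compensation, online leak subtraction. Compound dissolved in external solution and delivered by rapid solution changer. IK amplitude read at 300 ms latency.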

Hippocampus [8] = assay: Inhibition of delayed rectifier potassium current in Sprague-Dawley rat hippocampal neurons at 30 uM; format: functional, tissue-based; procedure, shortened: as §2

| SMILES | inhibition at 100 µM (Hippocampus [1]) [%] | IC50 [2] [µM] | Ratio IC50 (Rattus norvegicus) | IC50 [3] [µM] | Activity (Hippocampus [4]) | Activity (Hippocampus [5]) | Activity (Hippocampus [6]) | Activity (Hippocampus [7]) | Activity (Hippocampus [8]) |
| --- | --- | --- | --- | --- | --- | --- | --- | --- | --- |
| NC(COc1ccccc1)c1ccc2c(c1)OCCO2 (stereo not given) | 20 | 67 | 11 | 737 | inactive | – | – | – | – |
| O=S(=O)(CCN1CCN(Cc2ccccc2)CC1)c1ccc(Cl)cc1 | 11 | 60 | 16.3 | 980 | inactive | – | – | – | – |
| Cc1ccc(S(=O)(=O)NCCOCCOCCOCCNS(=O)(=O)c2ccc(C)cc2)cc1 | 63 | 2.1 | 13.3 | 28 | – | inactive | inactive | – | – |
| COc1ccc2c(CCN)c[nH]c2c1 | 10 | 972 | – | 524 | – | – | – | inactive | – |
| NCCNS(=O)(=O)c1cccc2c(Cl)cccc12 | 27 | 18 | 6.9 | 124 | – | – | – | – | inactive |
| Cc1nc(-c2cccnc2)nc(NCCN)c1Cl | 9 | 83 | 2.9 | 244 | – | – | inactive | – | – |
